Active and inactive are the calls of the source. No cut-off for these calls is given here.
Experiments:
[1] = AUC (0 to last) in CD2F1 mouse at 200 mg/kg, sc measured up to 24 hrs; type: ADME, organism-based; set-up: dose 200 mg/kg, route subcutaneous, time 0 - last; conditions: in vivo
Outline: (§1)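 Single SC injection in CD2F1 mice, emulsified in PBS with 5% tween 80 (100 µL/mouse, 0.22 µm filtered), n = 4 per group. Retro-orbital blood into EDTA-K tubes at 0, 7.5, 15, 30 min and 1, 2, 4, 6, 8, 12, 24 h. Plasma extracted with methanol/ascorbic acid plus heptane/BHT, internal standard, HPLC-fluorescence.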

[2] = Cmax in CD2F1 mouse at 200 mg/kg, sc measured up to 24 hrs; type: ADME, organism-based; set-up: dose 200 mg/kg, route subcutaneous; conditions: in vivo
Outline: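 Single subcutaneous dose, 200 mg/Kg, emulsified in PBS with 5% tween 80, 100 µL/mouse, filter-sterilized; n = 4 per group. Retro-orbital blood into EDTA potassium tubes at 0, 7.5, 15, 30 min, 1, 2, 4, 6, 8, 12, 24 h; plasma at -80 °C. Heptane/methanol extraction with internal standard, HPLC-fluorescence; peak concentration taken from the concentration-time profile.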

[3] = Half life in mouse liver microsomes; type: ADME, Microsome
[4] = Volume of distribution in CD2F1 mouse at 50 mg/kg, iv measured up to 24 hrs; type: ADME, organism-based; conditions: in vivo
Outline: (§2)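 Single IV bolus, 50 mg/Kg, emulsified in PBS with 33% PEG400 and 2% tween 80, 150 µL/mouse, filter-sterilized; n = 4 per group. Retro-orbital blood into EDTA potassium tubes at 0, 5, 10, 30 min, 1, 2, 4, 6, 12, 24 h. Plasma extracted with methanol (2% ascorbic acid) and heptane (1% BHT) plus internal standard; HPLC-fluorescence quantitation.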

[5] = Metabolic stability in mouse liver microsomes assessed as compound degradation at 1 uM preincubated for 30 mins followed by NADPH addition measured up to 30 mins by HPLC-UV analysis; type: ADME, Microsome; conditions: 0.5 h
Outline: (§3)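 Mouse liver microsomes (5 mg protein/mL) in 0.2 M potassium phosphate, pH 7.4, with EDTA. Test compound at 1 µM preincubated 30 min at 37 °C, then started with an NADPH-generating system (NADP⁺, Glc-6-PO₄, MgCl₂, G6PDH); controls received buffer in place of NADPH. Sampled at 5, 15 and 30 min into cold acetonitrile containing GT3 internal standard. Percent remaining reported, n = 3.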

[6] = Plasma concentration in CD2F1 mouse at 200 mg/kg, sc administered as single dose measured after 1 hr by HPLC-fluorescence analysis; type: ADME, organism-based
Outline: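 Single subcutaneous dose of 200 mg/Kg in CD2F1 mice, emulsified in PBS with 5% tween 80 and filter-sterilized, n = 3–4. Retro-orbital blood drawn at 0 min to 24 h. Plasma mixed with internal standard, methanol containing 2% ascorbic acid and heptane containing 1% BHT. Upper layer dried under N₂, reconstituted in methanol and quantified by HPLC-fluorescence.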

[7] = AUC (0 to last) in CD2F1 mouse at 50 mg/kg, iv measured up to 24 hrs; type: ADME, organism-based; set-up: dose 50 mg/kg, route intravenous, time 0 - last; conditions: in vivo
Outline: as §1, with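 “IV bolus” for “SC injection”, “33% PEG400 and 2%” for “5%”, “(150” for “(100”, “5, 10,” for “7.5, 15,”, “6,” for “6, 8,”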

[8] = Intrinsic clearance in mouse liver microsomes; type: ADME, Microsome
Outline: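 Mouse liver microsomes (5 mg protein/mL) in potassium phosphate buffer pH 7.4 with EDTA; compound 1 µM preincubated 30 min at 37 °C, reaction started with NADPH-generating system (NADP⁺, glucose-6-phosphate, MgCl₂, G6PDH); no-NADPH control. Sampled at 5, 15, 30 min into cold acetonitrile with internal standard; percent remaining measured; half-life and clearance calculated; n = 3.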

[9] = AUC (0 to infinity) in CD2F1 mouse at 50 mg/kg, iv measured up to 24 hrs; type: ADME, organism-based; set-up: dose 50 mg/kg, time infinity, route intravenous; conditions: in vivo
Outline: as §1, with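 “IV bolus” for “SC injection”, “33% PEG400 and 2%” for “5%”, “(150” for “(100”, “5, 10,” for “7.5, 15,”, “6,” for “6, 8,”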

[10] = Clearance in CD2F1 mouse at 50 mg/kg, iv measured up to 24 hrs; type: ADME, organism-based; conditions: in vivo; outline: as §2
[11] = Metabolic stability in mouse live microsomes assessed as compound degradation in absence of NADPH; type: ADME, Liver, Microsome; outline: as §3
Mus musculus [12] = test: Induction of G-CSF production in CD2F1 mouse at 200 mg/kg, sc by G-CSF ELISA kit method; type: functional, organism-based; conditions: TDE = time-dependent effect
Outline: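 CD2F1 mice, subcutaneous dose of 0.5 mM/Kg (200 mg/Kg) emulsified in PBS with 5% tween 80, n = 3–4. Blood taken into EDTA-K tubes at 8, 12, 24 and 48 h. Plasma spun at 1200 rpm, 15 min, 4 °C and held at −80 °C. G-CSF measured by mouse ELISA, each sample run in duplicate and averaged, with a standard curve on every plate.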

Mus musculus [13] = test: Induction of G-CSF production in CD2F1 mouse at 200 mg/kg, sc pretreated with ketoconazole after 24 hrs by G-CSF ELISA kit method; type: functional, organism-based
Outline: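 CD2F1 mice received ketoconazole in corn oil (5 mg/250 µL/mouse) by oral gavage at 26, 14 and 2 h before drug. Drug then given subcutaneously at 200 mg/Kg in 5% tween 80/PBS, n = 3. Plasma collected at 8 and 24 h. G-CSF measured by ELISA in duplicate against a per-plate standard curve.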

In the case of `[2H]C([2H])([2H])C(=CCC/C(C)=C/CC/C(C)=C/CC[C@]1(C)CCc2cc(O)cc(C)c2O1)C([2H])([2H])[2H]`, the AUClast [1] is reported as 11354 ng·h/mL, the Cmax [2] is reported as 970 ng/mL and the t1/2 [3] is reported as 2.642 h. The Vd [4] was 21.3 L/kg, the Stability [5] was “Unstable” and the concentration at 1 h [6] was 800 to 1000 ng/mL. The AUClast [7] was 34213 ng·h/mL, the CLH [8] was 3580 µL/min/mg and the AUC [9] was 35707 ng·h/mL. The CL [10] was 23.3 mL/min/kg and the Stability [11] was “Stable”.

In the case of `CC(C)=CCC/C(C)=C/CC/C(C)=C/CC[C@]1(C)CCc2cc(O)cc(C)c2O1` [DELTA-TOCOTRIENOL], the AUClast [1] is reported as 10314 ng·h/mL, the Cmax [2] is reported as 810 ng/mL and the t1/2 [3] is reported as 1.778 h. For the same compound, the Vd [4] was 20.7 L/kg, the Stability [5] was “Unstable” and the concentration at 1 h [6] was 800 to 1000 ng/mL. The AUClast [7] was 32804 ng·h/mL, the CLH [8] was 5260 µL/min/mg and the Activity (Mus musculus [12]) was “Tde”. For the same compound, the Activity (Mus musculus [12]; tested as the 2H-labelled form) was “Tde”, the AUC [9] was 33456 ng·h/mL and the Activity (Mus musculus [13]) was “Active”. The Activity (Mus musculus [13]; tested as the 2H-labelled form) was “Active”, the CL [10] was 24.92 mL/min/kg and the Stability [11] was “Stable”.
